Reference: ChEMBL document CHEMBL4130635, “2,4-Diaminoquinazolines as Dual Toll-like Receptor (TLR) 7/8 Modulators for the Treatment of Hepatitis B Virus” (J Med Chem, 2018)
The source made the active and inactive calls. The calls are words filed in the database; no cut-off is given here.

Columns and labels:
[1] = Protein binding in mouse plasma fraction at 5 uM after 4.5 hrs LC-MS/MS-based rapid equilibrium dialysis method; assay type: ADME, cell-free; settings: read-out: PPB (converted)
[2] = Tmax in Sprague-Dawley rat liver at 10 mg/kg, po; assay type: ADME, organism-based
[3] = Cmax in Sprague-Dawley rat plasma at 10 mg/kg, po; assay type: ADME, organism-based; parameters: dose 10 mg/kg, route oral
In short: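 Male Sprague-Dawley rats given 10 mg/kg po as a solution. Compound measured in portal vein, systemic plasma and liver. Cmax taken from concentration–time profiles.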

[4] = Cmax in C57BL/6J mouse liver at 1 mg/kg, po by LC-MS analysis; assay type: ADME, organism-based; parameters: dose 1 mg/kg, route oral
In short: (§1)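 Healthy C57BL/6 mice, groups of 15, given a single oral dose (0.3, 1, 3, 10 or 30 mg/kg) in 20% HP-β-CD. Blood drawn at 0.5 h. Three mice per group sacrificed at 0.5, 1, 2, 4 or 7 h, and compound in plasma and liver measured by LC−MS. Values rounded to whole numbers.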

[5] = Cmax in C57BL/6J mouse plasma at 10 mg/kg, po by LC-MS analysis; assay type: ADME, organism-based; parameters: dose 10 mg/kg, route oral; in short: as §1
[6] = Plasma concentration in C57BL/6J mouse at 30 mg/kg, po by LC-MS analysis; assay type: ADME, organism-based; settings: in vivo
[7] = test system: Plasma; test: Induction of IFNalpha levels in C57BL/6J mouse plasma at 30 mg/kg, po by ELISA; assay type: functional
[8] = test system: Plasma; test: Proinflammatory activity in C57BL/6J mouse plasma assessed as IL-6 levels at 10 mg/kg, po by multiplex assay (reference value: 505 pg/ml); assay type: functional
[9] = test system: Liver; test: Proinflammatory activity in C57BL/6J mouse liver assessed as IL-6 levels at 0.3 mg/kg, po by multiplex assay (reference value: 10 pg/g); assay type: functional, organism-based
[10] = test system: Liver; test: Proinflammatory activity in C57BL/6J mouse liver assessed as IL-6 levels at 10 mg/kg, po by multiplex assay (reference value: 10 pg/g); assay type: functional
[11] = test system: Liver; test: Anti-inflammatory activity in C57BL/6J mouse liver assessed as IL-10 levels at 3 mg/kg, po by multiplex assay (reference value: 2 pg/g); assay type: functional
In short: (§2)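 Single oral gavage in 20% HP-β-CD to healthy C57BL/6 mice, groups of 15 at 0.3, 1, 3, 10 or 30 mg/kg. Three mice per group sacrificed at 0.5, 1, 2, 4 or 7 h. Plasma and liver cytokines by multiplex, maximum level reported, rounded to nearest multiple of 5.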

[12] = test system: Plasma; test: Proinflammatory activity in C57BL/6J mouse plasma assessed as TNFalpha levels at 10 mg/kg, po by multiplex assay (reference value: 70 pg/ml); assay type: functional
[13] = test system: Plasma; test: Anti-inflammatory activity in C57BL/6J mouse plasma assessed as IL-10 levels at 0.3 mg/kg, po by multiplex assay (reference value: 120 pg/ml); assay type: functional; in short: as §2
[14] = Cmax in cynomolgus monkey plasma at 3 mg/kg, po by LC-MS analysis; assay type: ADME, organism-based, Macaca fascicularis; parameters: dose 3 mg/kg, route oral
In short: (§3)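 Healthy cynomolgus monkeys received oral doses of 1, 3, 9 and 30 mg/kg, with a 2-week wash-out between doses. Systemic compound concentrations by LC−MS at 0.25, 0.5, 1, 2, 4, 8 and 24 h postdose.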

[15] = Cmax in cynomolgus monkey plasma at 9 mg/kg, po by LC-MS analysis; assay type: ADME, organism-based, Macaca fascicularis; parameters: dose 9 mg/kg, route oral; in short: as §3
[16] = AUC (0 to last) in cynomolgus monkey plasma at 3 mg/kg, po by LC-MS analysis; assay type: ADME, organism-based, Macaca fascicularis; parameters: dose 3 mg/kg, time 0 - last, route oral
In short: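 Healthy cynomolgus monkeys received single oral doses of 1, 3, 9 and 30 mg/kg, with a 2-week wash-out between doses. Systemic compound concentrations were measured by LC–MS at 0.25, 0.5, 1, 2, 4, 8 and 24 h postdose.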

[17] = test system: Cynomolgus monkey; test: Plasma concentration in cynomolgus monkey at 1 mg/kg, po by LC-MS analysis; assay type: ADME, organism-based, Macaca fascicularis; settings: in vivo
[18] = test system: Cynomolgus monkey; test: Effect on cytokine profile in cynomolgus monkey plasma assessed as IP10 levels at 9 mg/kg, po after 24 hrs by Luminex assay (reference value: 18.5 pg/ml); assay type: functional, Macaca fascicularis
In short: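 Healthy cynomolgus monkeys given single oral doses of 1, 3, 9 and 30 mg/kg, with a 2-week wash-out planned between doses. Systemic cytokine levels in plasma were sampled at 0.5, 1, 2, 4, 9 and 24 h postdose.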

[19] = test system: Cynomolgus monkey; test: Proinflammatory activity in cynomolgus monkey plasma assessed as TNFalpha levels at 1 mg/kg, po after 24 hrs by Luminex assay (reference value: 285 pg/ml); assay type: functional, organism-based; settings: Macaca fascicularis
[20] = test system: Cynomolgus monkey; test: Anti-inflammatory activity in cynomolgus monkey plasma assessed as IL-10 levels at 30 mg/kg, po after 24 hrs by Luminex assay (reference value: 195 pg/ml); assay type: functional, Macaca fascicularis
[21] = test system: Cynomolgus monkey; test: Induction of ISG response in cynomolgus monkey plasma assessed as upregulation of Mx1 mRNA expression at 30 mg/kg, po after 24 hrs by Fluidigm RT-qPCR analysis (reference value: 1); assay type: functional, Macaca fascicularis
In short: (§4)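 Cynomolgus monkeys, single oral doses of 1, 3, 9 and 30 mg/kg with a planned 2-week wash-out between doses. Systemic ISG (ISG15, Mx1, OAS1) mRNA was measured by Fluidigm RT-qPCR at 1, 2, 4, 8 and 24 h postdose.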

[22] = test system: Cynomolgus monkey; test: Induction of ISG response in cynomolgus monkey plasma assessed as upregulation of Oas1b mRNA expression at 30 mg/kg, po after 24 hrs by Fluidigm RT-qPCR analysis (reference value: 1); assay type: functional, Macaca fascicularis; in short: as §4
[23] = test system: Cynomolgus monkey; test: Upregulation of Tlr7 expression in cynomolgus monkey plasma at 9 mg/kg, po after 24 hrs by Fluidigm RT-qPCR analysis (reference value: 1.8); assay type: functional, Macaca fascicularis
[24] = test system: Cynomolgus monkey; test: Toxicity in cynomolgus monkey assessed as induction of emesis at 30 mg/kg, po after 1 hr postdosing; assay type: organism-based, Macaca fascicularis; settings: in vivo
[25] = target: T1, TLR7 and TLR8 (Homo sapiens) (UniProt Q9NYK1+Q9NR97); test: Agonist activity at TLR7/8 in human PBMCs co-cultured with primary human hepatocytes infected with HBV genotype C for 12 days assessed as increase in MCP1 levels up to 5 uM measured after 42 days
[26] = target: T1, TLR7 and TLR8 (Homo sapiens); test: Agonist activity at TLR7/8 in human PBMCs assessed as reduction in extracellular viral load in human hepatocytes infected with HBV genotype C for 12 days followed by exposure to conditioned supernatant from up to 5 uM compound treated PBMCs measured after 42 days; assay type: cell-based
[27] = test system: Hepatocyte; test: Toxicity in human primary hepatocytes infected with HBV genotype C for 12 days followed by exposure to conditioned supernatant from at 5 uM compound treated PBMCs assessed as increase in AST level measured after 42 days relative to untreated control; assay type: cell-based; settings: 1008 h
[28] = Metabolic stability in mouse liver microsomes assessed as compound metabolized at 1 uM after 15 mins; assay type: ADME, microsome; settings: read-out: Drug metabolism
In short: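 Mouse (M) or human (H) liver microsomes incubated with compound at 1 μM; percent metabolized after 15 min.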

[29] = target: Cytochrome P450 3A4 (Homo sapiens, UniProt P08684); test: Induction of CYP3A4 (unknown origin); assay type: ADME
[30] = test system: Toll-like receptor 7/8 (Homo sapiens); test: Agonist activity at TLR7/8 in human PBMCs assessed as decrease in HBsAg levels in human hepatocytes infected with HBV genotype C for 12 days followed by exposure to conditioned supernatant from up to 5 uM compound treated PBMCs measured after 42 days

Cytochrome P450 3A4, sequence (P08684 whole entry): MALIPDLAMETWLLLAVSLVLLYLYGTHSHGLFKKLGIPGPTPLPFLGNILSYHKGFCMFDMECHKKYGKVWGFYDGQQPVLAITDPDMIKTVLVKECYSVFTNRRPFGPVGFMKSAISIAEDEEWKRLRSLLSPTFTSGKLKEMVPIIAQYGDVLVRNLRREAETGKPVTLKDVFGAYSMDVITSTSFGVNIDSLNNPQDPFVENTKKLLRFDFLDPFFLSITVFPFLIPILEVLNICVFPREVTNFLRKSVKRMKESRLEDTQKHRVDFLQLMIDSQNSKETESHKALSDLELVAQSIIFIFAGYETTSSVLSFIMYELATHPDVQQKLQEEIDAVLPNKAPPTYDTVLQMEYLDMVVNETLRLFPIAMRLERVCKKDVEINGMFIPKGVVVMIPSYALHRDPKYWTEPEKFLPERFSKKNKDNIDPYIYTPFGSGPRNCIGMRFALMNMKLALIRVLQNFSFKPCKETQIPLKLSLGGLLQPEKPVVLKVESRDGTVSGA

CCC[C@@H](CCO)Nc1nc(N)nc2c(F)cccc12
fraction unbound at 4.5 h, 5 µM [1]: 0.4 | Tmax [2]: 30 min | Cmax [3]: 16 ng/mL | Cmax [4]: 188 ng/g | Cmax [5]: 148 ng/mL | Cp [6]: 35.7 ng/mL | Activity [7]: 1930 pg/mL | Activity [8]: >10000 pg/mL | Activity [9]: Below limit of detection | Activity [10]: 3450 pg/g | Activity [11]: 1355 pg/g | Activity [12]: >10000 pg/mL | Activity [13]: 345 pg/mL | Cmax [14]: 142 ng/mL | Cmax [15]: 815 ng/mL | AUC(0-t) [16]: 383 ng·h/mL | Cp [17]: 5.9 ng/mL | Activity [18]: 2400 pg/mL | Activity [19]: Below limit of detection | Activity [20]: 9135 pg/mL | fold change (FC) [21]: 65 | fold change (FC) [22]: 235 | fold change (FC) [23]: 3.5 | Activity [24]: Toxic | Activity [25]: Active | Activity [26]: Active | fold change (FC) [27]: 2.6 | metabolised at 0.25 h, 1 µM [28]: 93% | Activity [29]: Not Active | Activity [30]: Dose-dependent effect
